Tests used:
Type in all cases: functional
TK-10 = experiment: Cytotoxicity against human TK10 cells assessed as cell growth at 1 uM after 48 hrs by sulforhodamine B assay; conditions: TK-10, 48 h, read-out: Activity
A498 = experiment: Cytotoxicity against human A498 cells assessed as cell growth at 10 uM after 48 hrs by sulforhodamine B assay; conditions: A498, 48 h, read-out: Activity
Summary of the method: (§1)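 NCI-60 five-dose screen. Cells were grown in RPMI 1640 with 5% FBS and 2 mM L-glutamine, plated at 5000–40,000 cells/well and preincubated for 24 h. Time-zero plates were TCA-fixed. DMSO-solubilized drug was added at five concentrations (10-fold or ½-log serial dilutions) for 48 h at 37 °C, 5% CO2. Cells were TCA-fixed, stained with 0.4% SRB and read at 515 nm. Percent growth used time-zero, control and test absorbances.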

MDA-MB-468 = experiment: Cytotoxicity against human MDA-MB-468 cells assessed as cell growth at 0.001 uM after 48 hrs by sulforhodamine B assay; conditions: MDA-MB-468, 48 h, read-out: Activity
OVCAR-4 [1] = experiment: Cytotoxicity against human OVCAR4 cells assessed as cell growth at 1 uM after 48 hrs by sulforhodamine B assay; conditions: OVCAR-4, 48 h, read-out: Activity
OVCAR-3 [2] = experiment: Cytotoxicity against human OVCAR-3 cells assessed as cell growth at 100 nM after 48 hrs by sulforhodamine B assay; conditions: OVCAR-3, 48 h, read-out: Activity
OVCAR-4 [3] = experiment: Growth inhibition of human OVCAR4 cells after 48 hrs by sulforhodamine B assay; conditions: OVCAR-4, 48 h; for CC50: read-out: LC50 (the source's name)
Summary of the method: (§2)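 NCI 60-cell screen, five-dose mode. Cells grown in RPMI 1640 with 5% FBS and 2 mM L-glutamine and plated at 5000-40,000 cells/well according to doubling time. After 24 h preincubation, a Tz plate was TCA-fixed. Five concentrations (10-fold or 1/2 log dilutions) were applied for 48 h at 37 °C. SRB staining read at 515 nm. IC50 taken from [(Ti-Tz)/(C-Tz)]×100 = 50.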

BT-549 [4] = experiment: Cytotoxicity against human BT549 cells assessed as cell growth at 0.001 uM after 48 hrs by sulforhodamine B assay; conditions: BT-549, 48 h, read-out: Activity; summary of the method: as §1
UACC-62 [5] = experiment: Cytotoxicity against human UACC62 cells assessed as cell growth at 100 nM after 48 hrs by sulforhodamine B assay; conditions: UACC-62, 48 h, read-out: Activity
MDA-MB-231 = experiment: Cytotoxicity against human MDA-MB-231 cells assessed as cell growth at 0.01 uM after 48 hrs by sulforhodamine B assay; conditions: MDA-MB-231, 48 h, read-out: Activity
KM12 [6] = experiment: Cytotoxicity against human KM12 cells assessed as cell growth at 0.01 uM after 48 hrs by sulforhodamine B assay; conditions: KM12, 48 h, read-out: Activity
T47D [7] = experiment: Cytotoxicity against human T47D cells assessed as cell growth at 10 uM; conditions: read-out: Activity
Summary of the method: (§3)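 NCI-60 screen: cells grown in RPMI 1640 with 5% FBS and 2 mM L-glutamine, plated at 5000–40,000 cells/well according to doubling time, and preincubated 24 h at 37 °C, 5% CO2. The single 10 µM dose (DMSO stock) was added, then incubated 48 h. Cells were TCA-fixed and stained with 0.4% SRB, read at 515 nm, and growth % calculated against time-zero and control plates.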

T47D [8] = experiment: Cytotoxicity against human T47D cells assessed as cell growth at 0.01 uM after 48 hrs by sulforhodamine B assay; conditions: read-out: Activity
HOP-62 = experiment: Cytotoxicity against human HOP62 cells assessed as cell growth at 0.001 uM after 48 hrs by sulforhodamine B assay; conditions: HOP-62, 48 h, read-out: Activity
OVCAR-3 [9] = experiment: Cytotoxicity against human OVCAR-3 cells assessed as cell growth at 0.001 uM after 48 hrs by sulforhodamine B assay; conditions: OVCAR-3, 48 h, read-out: Activity
UACC-62 [10] = experiment: Cytotoxicity against human UACC62 cells assessed as cell growth at 10 uM; conditions: read-out: Activity; summary of the method: as §3
HT-29 [11] = experiment: Growth inhibition of human HT-29 cells after 48 hrs by sulforhodamine B assay; conditions: HT-29, 48 h; summary of the method: as §2
NCI-H460 = experiment: Cytotoxicity against human NCI-H460 cells assessed as cell growth at 0.01 uM after 48 hrs by sulforhodamine B assay; conditions: NCI-H460, 48 h, read-out: Activity
OVCAR-5 = experiment: Growth inhibition of human OVCAR5 cells after 48 hrs by sulforhodamine B assay; conditions: OVCAR-5, 48 h; for CC50: read-out: LC50 (the source's name); summary of the method: as §2
NCI-H23 [12] = experiment: Cytotoxicity against human NCI-H23 cells assessed as cell growth at 1 uM after 48 hrs by sulforhodamine B assay; conditions: NCI-H23, 48 h, read-out: Activity
HT-29 [13] = experiment: Cytotoxicity against human HT-29 cells assessed as cell growth at 0.001 uM after 48 hrs by sulforhodamine B assay; conditions: HT-29, 48 h, read-out: Activity
OVCAR-3 [14] = experiment: Cytotoxicity against human OVCAR-3 cells assessed as cell growth at 0.01 uM after 48 hrs by sulforhodamine B assay; conditions: OVCAR-3, 48 h, read-out: Activity
NCI-H23 [15] = experiment: Cytotoxicity against human NCI-H23 cells assessed as cell growth at 10 uM; conditions: read-out: Activity; summary of the method: as §3
A549 [16] = experiment: Cytotoxicity against human A549 cells assessed as cell growth at 10 uM; conditions: read-out: Activity
Summary of the method: (§4)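 Single-dose NCI-60 screen at 10 µM. Cells were grown in RPMI 1640 with 5% FBS and 2 mM L-glutamine, then treated for 48 h at 37 °C. Protein was measured by SRB staining with absorbance at 515 nm. Percentage growth was recorded, and inhibition percentage was calculated as 100 minus growth percentage.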

A549 [17] = experiment: Growth inhibition of human A549 cells after 48 hrs by sulforhodamine B assay; conditions: A549, 48 h
Summary of the method: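 NCI five-dose SRB assay in RPMI 1640 with 5% FBS and 2 mM L-glutamine. Cells were preincubated 24 h, then exposed 48 h at 37 °C to five concentrations (10-fold or half-log serial dilutions from DMSO stocks). TCA fixation, SRB staining, and absorbance at 515 nm followed. IC50 was taken where [(Ti−Tz)/(C−Tz)]×100 = 50, with Tz as time-zero cell density.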

786-0 = experiment: Cytotoxicity against human 786-0 cells assessed as cell growth at 100 nM after 48 hrs by sulforhodamine B assay; conditions: 786-0, 48 h, read-out: Activity; summary of the method: as §1
BT-549 [18] = experiment: Cytotoxicity against human BT549 cells assessed as cell growth at 10 uM; conditions: read-out: Activity; summary of the method: as §4
NCI/ADR-RES [19] = experiment: Cytotoxicity against human NCI/ADR-RES cells assessed as cell growth at 0.001 uM after 48 hrs by sulforhodamine B assay; conditions: read-out: Activity
NCI/ADR-RES [20] = experiment: Cytotoxicity against human NCI/ADR-RES cells assessed as cell growth at 10 uM after 48 hrs by sulforhodamine B assay; conditions: read-out: Activity
KM12 [21] = experiment: Cytotoxicity against human KM12 cells assessed as cell growth at 0.001 uM after 48 hrs by sulforhodamine B assay; conditions: KM12, 48 h, read-out: Activity

| Compound | growth at 1 µM (TK-10) [%] | growth at 10 µM (A498) [%] | growth at 0.001 µM (MDA-MB-468) [%] | growth at 1 µM (OVCAR-4 [1]) [%] | growth at 0.1 µM (OVCAR-3 [2]) [%] | GI50 (OVCAR-4 [3]) [µM] | TGI (OVCAR-4 [3]) [µM] | CC50 (OVCAR-4 [3]) [µM] | growth at 0.001 µM (BT-549 [4]) [%] | growth at 0.1 µM (UACC-62 [5]) [%] | growth at 0.01 µM (MDA-MB-231) [%] | growth at 0.01 µM (KM12 [6]) [%] | growth at 10 µM (T47D [7]) [%] | growth at 0.01 µM (T47D [8]) [%] | growth at 0.001 µM (HOP-62) [%] | growth at 0.001 µM (OVCAR-3 [9]) [%] | growth at 10 µM (UACC-62 [10]) [%] | GI50 (HT-29 [11]) [µM] | TGI (HT-29 [11]) [µM] | growth at 0.01 µM (NCI-H460) [%] | also measured |
| --- | --- | --- | --- | --- | --- | --- | --- | --- | --- | --- | --- | --- | --- | --- | --- | --- | --- | --- | --- | --- | --- |
| COc1cc(C)cc(-c2c(-c3ccnc(-c4ccc(N(C)C)cc4)c3)cnn2CC#N)c1 | 31 | 7 | 93 | 31 | -20 | 0.27 | > 100 | > 100 | 93 | 37 | 88 | 20 | 46.5 | 36 | 99 | 98 | 20.3 | 0.0377 | 0.211 | 35 | GI50 (OVCAR-5): > 100 µM; TGI (OVCAR-5): > 100 µM; CC50 (OVCAR-5): > 100 µM; growth at 1 µM (NCI-H23 [12]): 17%; growth at 0.001 µM (HT-29 [13]): 94%; growth at 0.01 µM (OVCAR-3 [14]): 63%; growth at 10 µM (NCI-H23 [15]): -10.3%; growth at 10 µM (A549 [16]): 22.2%; GI50 (A549 [17]): 0.155 µM; LC50 (A549 [17]): > 100 µM; TGI (A549 [17]): > 100 µM; growth at 0.1 µM (786-0): 6%; growth at 10 µM (BT-549 [18]): -26.5%; growth at 0.001 µM (NCI/ADR-RES [19]): 96%; growth at 10 µM (NCI/ADR-RES [20]): 3%; growth at 0.001 µM (KM12 [21]): 95% |
| COc1cc(C)cc(-c2nn(CC#N)cc2-c2ccc(-c3cccc(C(C)=O)c3)nc2)c1 | 2 | -55 | 83 | 19 | 66 | 3.76 | > 100 | > 100 | 99 | 71 | 96 | 96 | 11.6 | 93 | 84 | 102 | 27.2 | 3.28 | 18.7 | 104 | CC50 (HT-29 [11]; read-out: LC50 (the source's name)): > 100 µM; GI50 (OVCAR-5): 2.43 µM; TGI (OVCAR-5): 33.9 µM; CC50 (OVCAR-5): > 100 µM; growth at 1 µM (NCI-H23 [12]): 17%; growth at 0.001 µM (HT-29 [13]): 95%; growth at 0.01 µM (OVCAR-3 [14]): 104%; growth at 10 µM (NCI-H23 [15]): 25.1%; growth at 10 µM (A549 [16]): 38.8%; GI50 (A549 [17]): 3.87 µM; LC50 (A549 [17]): > 100 µM; TGI (A549 [17]): 30.8 µM; growth at 0.1 µM (786-0): 92%; growth at 10 µM (BT-549 [18]): 25.4%; growth at 0.001 µM (NCI/ADR-RES [19]): 99%; growth at 10 µM (NCI/ADR-RES [20]): -14%; growth at 0.001 µM (KM12 [21]): 99% |

Source: ChEMBL document CHEMBL1165950, “Design and synthesis of new potent anticancer pyrazoles with high FLT3 kinase inhibitory selectivity” (Bioorg Med Chem, 2010)
